Source: ChEMBL document CHEMBL1148265, “Synthesis and biological activity of N-aryl-2-aminothiazoles: potent pan inhibitors of cyclin-dependent kinases” (Bioorg Med Chem Lett, 2004)

Tests used:
[1] = molecular target: Cyclin-dependent kinase 4/cyclin D (Homo sapiens, UniProt P11802); experiment: Inhibition of Cyclin-dependent kinase 4-cyclin D; format: protein-complex assay
Method in brief: (§1)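 Cell-free kinase assay with the CDK/cyclin complex as enzyme. Read-out is phosphorylation of RB protein as substrate. IC50 values were reported.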

A2780 = experiment: Cytotoxic effect on human ovarian (A2780) cancer cell line; format: functional, cell-based
[2] = molecular target: Cyclin-dependent kinase 2/cyclin E (Homo sapiens, UniProt P24941); experiment: Inhibition of Cyclin-dependent kinase 2-cyclin E; format: protein-complex assay; method in brief: as §1
[3] = molecular target: Cyclin-dependent kinase 1/cyclin B (Homo sapiens, UniProt P06493); experiment: Inhibition of cyclin-dependent kinase 1-cyclin B; format: protein-complex assay; method in brief: as §1
Mus musculus [4] = experiment: In vivo anticancer activity of compound was determined as increase in survival time of treated groups versus untreated control against P388 murine leukemia in mice at 4 mg/kg; format: functional
Method in brief: (§2)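 P388 murine leukemia cells implanted ip into immunocompetent mice. Drug given ip right after implantation, then once daily for 7 days (qdx7). Efficacy read as increase in lifespan, reported as the ratio of lifespan of the treated group (T) to the control group (C) (%T/C).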

Mus musculus [5] = organism: Mus musculus; experiment: Compound was tested binding to mouse serum; format: functional
Method in brief: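 Free versus bound fraction measured by equilibrium dialysis against mouse serum.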

Mus musculus [6] = experiment: In vivo anticancer activity of compound was determined as increase in survival time of treated groups versus untreated control against P388 murine leukemia in mice at 90 mg/kg; format: functional; method in brief: as §2

Compound | IC50 [1] | IC50 [2] | IC50 [3] | IC50 (A2780) | T/C (Mus musculus [4]) | Binding (Mus musculus [5]) | T/C (Mus musculus [6])
CC(C)(C)c1cnc(CSc2cnc(NC(=O)Cc3cccnc3)s2)o1 | 1090 nM | 5 nM | 80 nM | 240 nM | – | – | –
CC(C)(CO)CNCc1ccc(Nc2ncc(SCc3ncc(C(C)(C)C)o3)s2)nc1 | 26 nM | 3 nM | 18 nM | 3 nM | 156% | 90% | –
CC(C)(C)c1cnc(CSc2cnc(Nc3ccc(S(=O)(=O)NCCO)cc3)s2)o1 | 233 nM | 2 nM | 10 nM | 69 nM | – | 97% | 180%

Continued, in another order:

IC50 [1] | IC50 [2] | IC50 [3] | Compound | IC50 (A2780) | T/C (Mus musculus [4]) | Binding (Mus musculus [5]) | T/C (Mus musculus [6])
130 nM | 3 nM | 10 nM | CC(C)(C)c1cnc(CSc2cnc(Nc3cccnc3)s2)o1 | 50 nM | – | – | –
9 nM | 2 nM | 4 nM | CC(C)(C)c1cnc(CSc2cnc(Nc3ccccn3)s2)o1 | 10 nM | – | – | –
78 nM | 4 nM | 12 nM | CC(C)(C)c1cnc(CSc2cnc(Nc3ccccc3)s2)o1 | 140 nM | – | – | –
